This note sets out measurements from ChEMBL document CHEMBL4033702, “Challenges in the development of an M4 PAM preclinical candidate: The discovery, SAR, and in vivo characterization of a series of 3-aminoazetidine-derived amides” (Bioorg Med Chem Lett, 2017).

Data set [1] deals with Cytochrome P450 3A4 (Homo sapiens, UniProt P08684). Nature of the data set: Inhibition of CYP3A4 (unknown origin). Format: ADME.
Data set [2] deals with T1, Cytochrome P450 1A2 (Homo sapiens, UniProt P05177).
T1 sequence (P05177 whole entry): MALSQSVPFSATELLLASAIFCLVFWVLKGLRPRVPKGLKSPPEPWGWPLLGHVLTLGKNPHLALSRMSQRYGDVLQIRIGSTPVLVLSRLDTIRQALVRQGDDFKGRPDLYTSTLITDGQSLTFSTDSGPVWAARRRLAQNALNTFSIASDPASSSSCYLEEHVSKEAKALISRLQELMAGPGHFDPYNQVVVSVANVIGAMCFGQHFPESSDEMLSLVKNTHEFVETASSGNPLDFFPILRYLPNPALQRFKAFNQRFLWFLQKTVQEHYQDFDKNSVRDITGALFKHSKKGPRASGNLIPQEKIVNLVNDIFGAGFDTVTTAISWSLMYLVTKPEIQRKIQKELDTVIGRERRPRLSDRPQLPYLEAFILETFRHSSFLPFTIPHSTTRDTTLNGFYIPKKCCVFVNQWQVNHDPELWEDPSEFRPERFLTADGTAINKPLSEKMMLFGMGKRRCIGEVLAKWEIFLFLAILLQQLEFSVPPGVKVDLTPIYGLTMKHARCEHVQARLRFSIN
Nature of the data set: Inhibition of CYP1A2 (unknown origin). Format: ADME.

Data set [3] in a line: Volume of distribution at steady state in Sprague-Dawley rat. Format: ADME. The conditions noted are these: in vivo, read-out: Vdss. A digest of the protocol: (§1)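 IV and PO pharmacokinetics in male Sprague-Dawley rats, n = 1–3. The oral dose was a 2–3 mg/kg solution. Plasma clearance, Vss and oral bioavailability were determined.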
Data set [4] relates to Rattus norvegicus. Nature of the data set: Reversal of amphetamine-induced hyperlocomotion in Sprague-Dawley rat at 56.6 mg/kg, po pretreated 30 mins post habituation in the chamber followed by amphetamine injection after 30 mins measured after 60 mins. The conditions noted are these: in the assay text read “1 mg/kg” for “56.6 mg/kg”. Format: functional. A digest of the protocol:
(§2)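 Male Sprague-Dawley rats, n = 6–24 per dose group, were habituated in the chamber for 30 min. The compound or vehicle (10% tween-80 in water, v/v) was then given orally. Amphetamine 0.75 mg/kg was injected subcutaneously 30 min later. Total ambulations over t = 60–120 min gave % reversal of AHL, reported as mean ± SEM.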

The target in data set [5] is T2, Muscarinic acetylcholine receptor M4 (Homo sapiens) (UniProt P08173).
T2 sequence (whole entry): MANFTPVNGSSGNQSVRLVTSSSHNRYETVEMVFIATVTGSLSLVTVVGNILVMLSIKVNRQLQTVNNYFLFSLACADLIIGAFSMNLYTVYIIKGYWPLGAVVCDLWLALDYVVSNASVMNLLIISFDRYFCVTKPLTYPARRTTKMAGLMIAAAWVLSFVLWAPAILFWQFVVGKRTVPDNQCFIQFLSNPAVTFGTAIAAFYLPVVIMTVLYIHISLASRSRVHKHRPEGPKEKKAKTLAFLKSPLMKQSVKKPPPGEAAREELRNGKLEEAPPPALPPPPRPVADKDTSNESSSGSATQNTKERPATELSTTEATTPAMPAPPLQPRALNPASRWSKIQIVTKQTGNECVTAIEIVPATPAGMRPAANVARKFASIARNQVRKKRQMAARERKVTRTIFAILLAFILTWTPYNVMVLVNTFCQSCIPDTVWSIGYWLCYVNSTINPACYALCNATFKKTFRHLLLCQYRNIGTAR
The data set can be described thus: Positive allosteric modulation of human M4 receptor expressed in CHO cells co-expressing Gqi5 assessed as increase in acetylcholine-induced calcium mobilization relative to acetylcholine. Format: functional, cell-based. The essentials: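 Calcium mobilization in CHO cells stably co-expressing hM4 and Gqi5, tested in the presence of a fixed EC20 concentration of acetylcholine. Values are means of three independent experiments, each run in triplicate.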

Data set [6] deals with MDR1. Nature of the data set: Efflux ratio of permeability in MDCK2-MDR1 cells. Format: ADME, cell-based, Canis lupus familiaris. The conditions noted are these: dog, MDCK-MDR1.
Data set [7] concerns Rattus norvegicus. The data set can be described thus: Reversal of amphetamine-induced hyperlocomotion in Sprague-Dawley rat at 3 mg/kg, po pretreated 30 mins post habituation in the chamber followed by amphetamine injection after 30 mins measured after 60 mins. Type of data set: functional. The essentials: as §2
Data set [8] deals with T3, Muscarinic acetylcholine receptor M4 (Homo sapiens, UniProt P08173).
T3 sequence (P08173 whole entry): T2 sequence (whole entry)
The data set can be described thus: Positive allosteric modulation of human M4 receptor expressed in CHO cells co-expressing Gqi5 assessed as increase in acetylcholine-induced calcium mobilization. In general terms: Calcium flux is commonly read through the fluorescence of an indicator in the cells.

The subject of data set [9] is Rattus norvegicus. The data set can be described thus: Reversal of amphetamine-induced hyperlocomotion in Sprague-Dawley rat at 30 mg/kg, po pretreated 30 mins post habituation in the chamber followed by amphetamine injection after 30 mins measured after 60 mins. Format: functional. The essentials: as §2
Data set [10] is described as follows: Clearance in Sprague-Dawley rat. Format: ADME. The settings on record: in vivo. The essentials: as §1
Data set [11] addresses T4, Muscarinic acetylcholine receptor M2 (Homo sapiens, UniProt P08172).
T4 sequence (P08172 whole entry): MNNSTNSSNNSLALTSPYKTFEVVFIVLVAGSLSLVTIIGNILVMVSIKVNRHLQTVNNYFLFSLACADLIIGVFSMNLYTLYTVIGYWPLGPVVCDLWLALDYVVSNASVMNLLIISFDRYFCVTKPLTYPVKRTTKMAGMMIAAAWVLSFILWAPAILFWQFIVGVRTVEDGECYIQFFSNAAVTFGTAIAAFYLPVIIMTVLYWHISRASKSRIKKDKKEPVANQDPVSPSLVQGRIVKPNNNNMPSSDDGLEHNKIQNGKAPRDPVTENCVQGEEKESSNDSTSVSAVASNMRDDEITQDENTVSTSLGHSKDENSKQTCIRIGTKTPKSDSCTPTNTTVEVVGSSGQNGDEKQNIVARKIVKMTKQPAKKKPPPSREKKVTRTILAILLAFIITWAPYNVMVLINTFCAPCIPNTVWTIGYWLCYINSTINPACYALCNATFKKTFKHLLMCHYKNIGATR
Nature of the data set: Activity at human M2 receptor assessed as increase in acetylcholine-induced calcium mobilization. Format: functional.

The nature of data set [12]: Elimination half-life in Sprague-Dawley rat. Format: ADME. The settings on record: in vivo, read-out: beta t1/2 (converted).
Data set [13] is described as follows: Ratio of unbound brain to plasma concentration in Sprague-Dawley rat administered as iv cassette dose measured at 0.25 hrs post dose. Type of data set: ADME, organism-based.
The target of data set [14] is Cytochrome P450 2D6 (Homo sapiens, UniProt P10635). Nature of the data set: Inhibition of CYP2D6 (unknown origin). Format: ADME.
For data set [15], the system named is Rattus norvegicus. The data set can be described thus: Reversal of amphetamine-induced hyperlocomotion in Sprague-Dawley rat at 10 mg/kg, po pretreated 30 mins post habituation in the chamber followed by amphetamine injection after 30 mins measured after 60 mins. Type of data set: functional. The essentials:
as §2

A short description of data set [16]: Brain to plasma permeability coefficient, Kp of the compound in Sprague-Dawley rat administered as iv cassette dose measured at 0.25 hrs post dose. Type of data set: ADME, organism-based. The conditions noted are these: brain, 0.25 h.
Data set [17] has as its target Cytochrome P450 2C9 (Homo sapiens, UniProt P11712). Nature of the data set: Inhibition of CYP2C9 (unknown origin). Type of data set: ADME.
In data set [18] the target is T5, Muscarinic acetylcholine receptor M2 (Homo sapiens) (UniProt P08172).
T5 sequence (whole entry): T4 sequence (P08172 whole entry)
Nature of the data set: Activity at human M2 receptor assessed as increase in acetylcholine-induced calcium mobilization relative to acetylcholine. Type of data set: functional.

Cytochrome P450 2C9, sequence (P11712 whole entry): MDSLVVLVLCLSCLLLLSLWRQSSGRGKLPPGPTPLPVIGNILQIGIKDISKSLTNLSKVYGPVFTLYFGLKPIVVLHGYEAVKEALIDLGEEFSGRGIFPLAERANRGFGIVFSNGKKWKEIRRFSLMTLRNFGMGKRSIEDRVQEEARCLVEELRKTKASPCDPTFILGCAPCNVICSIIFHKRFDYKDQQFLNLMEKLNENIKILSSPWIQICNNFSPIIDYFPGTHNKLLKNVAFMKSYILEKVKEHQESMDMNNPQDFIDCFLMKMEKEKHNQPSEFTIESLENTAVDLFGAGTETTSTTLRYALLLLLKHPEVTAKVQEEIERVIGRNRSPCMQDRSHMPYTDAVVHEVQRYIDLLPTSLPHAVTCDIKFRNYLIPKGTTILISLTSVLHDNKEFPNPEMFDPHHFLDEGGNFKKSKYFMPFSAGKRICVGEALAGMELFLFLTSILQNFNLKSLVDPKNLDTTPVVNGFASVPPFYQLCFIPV
Cytochrome P450 3A4, sequence (P08684 whole entry): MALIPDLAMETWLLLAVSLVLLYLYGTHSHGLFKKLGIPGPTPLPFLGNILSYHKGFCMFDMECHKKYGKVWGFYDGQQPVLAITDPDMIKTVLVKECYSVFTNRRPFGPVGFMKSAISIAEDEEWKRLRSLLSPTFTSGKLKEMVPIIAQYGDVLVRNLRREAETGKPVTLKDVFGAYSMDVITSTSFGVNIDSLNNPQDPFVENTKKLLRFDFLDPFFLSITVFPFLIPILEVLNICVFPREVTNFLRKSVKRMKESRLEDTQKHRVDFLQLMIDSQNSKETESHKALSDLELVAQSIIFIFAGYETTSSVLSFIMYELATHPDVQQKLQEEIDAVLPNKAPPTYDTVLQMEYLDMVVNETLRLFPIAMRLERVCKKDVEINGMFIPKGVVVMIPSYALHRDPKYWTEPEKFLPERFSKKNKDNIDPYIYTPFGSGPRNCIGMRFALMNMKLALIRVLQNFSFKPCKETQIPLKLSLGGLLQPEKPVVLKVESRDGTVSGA
Cytochrome P450 2D6, sequence (P10635 whole entry): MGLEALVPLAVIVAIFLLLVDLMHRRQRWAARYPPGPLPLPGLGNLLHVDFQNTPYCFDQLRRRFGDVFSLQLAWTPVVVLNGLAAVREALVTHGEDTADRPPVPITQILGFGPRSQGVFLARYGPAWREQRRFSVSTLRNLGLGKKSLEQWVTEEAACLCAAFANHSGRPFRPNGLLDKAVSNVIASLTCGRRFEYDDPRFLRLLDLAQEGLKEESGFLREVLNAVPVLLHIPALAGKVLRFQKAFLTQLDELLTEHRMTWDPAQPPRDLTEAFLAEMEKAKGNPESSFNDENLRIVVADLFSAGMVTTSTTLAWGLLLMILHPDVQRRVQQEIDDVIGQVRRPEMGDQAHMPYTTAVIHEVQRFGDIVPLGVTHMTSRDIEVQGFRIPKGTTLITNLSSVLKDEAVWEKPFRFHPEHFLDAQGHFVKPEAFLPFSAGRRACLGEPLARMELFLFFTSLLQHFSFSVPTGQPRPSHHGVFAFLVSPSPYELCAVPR

Broadly, the IC50 is the concentration that gives 50% inhibition. Read a low IC50 as greater potency. A word on the efflux ratio: it is the permeability from basolateral to apical divided by that in the opposite direction, in the common usage. As usually defined, the EC50 is the midpoint of the concentration-response curve. In general, clearance refers to the volume of plasma or blood freed of the substance per unit of time. Lower therefore signals a low capacity for elimination. For orientation: Kp means the ratio of the level in a tissue or fluid to that in plasma or blood. On to `Cc1nnc2sc(C(=O)NC3CN(c4ccc(C(F)(F)F)nc4)C3)c(N)c2c1C`, for which the IC50 in data set [1], in data set [2], in data set [14] and in data set [17] was above 30 µM throughout. In addition, the Vd in data set [3] is 0.89 L/kg. Moreover, the Activity in [4] was 44%; in data set [7] it was 48%; in data set [9], 55 - 56%; in data set [15], 55%. Besides, the %max in data set [5] is 75%; in data set [18] it was 43%. The efflux ratio in data set [6] was 8.5. Also, the EC50 was 0.076 µM in data set [8] and 0.96 µM in data set [11]. Besides, the clearance in data set [10] amounted to 8.8 mL/min/kg. Also, the half-life in [12] was 1.3 h. Further, the “K(p,uu,brain)” value in [13] worked out at 0.33. Besides, the Kp in data set [16] is recorded as 0.12.
